Drawing on ChEMBL document CHEMBL1125197, “Studies on uricosuric diuretics. 4. Three-dimensional structure-activity relationships and receptor mapping of (aryloxy)acetic acid diuretics” (1991), this text covers Relative activity for 18 compounds.

Where only a bound is given, the exact number is not on record here.

This assay relates to Rattus norvegicus. The experiment in a line: Diuretic activity after peroral administration of 100 mg/Kg in rats. The format is functional, Urine. Put shortly: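 Seven-week-old Wistar–Imamichi rats, fasted 24 h, in groups of five matched for urine output; forced urination before dosing. Oral dose of 100 mg/kg, suspended in physiological saline with 3% gum arabic at 25 mL/kg. Controls received vehicle alone. Animals kept fasted in separate metabolic cages, with urine collected for 6 h. Urine volume expressed as % of control (100%).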
In the case of `C[C@@]1(c2ccccc2)Cc2cc(OCC(=O)O)c(Cl)c(Cl)c2C1=O`, the Relative activity is recorded as 200%.

On to `O=C(O)C1Cc2c(c(Cl)c(Cl)c3nc(-c4ccccc4)oc23)O1` (stereo not drawn), for which the Relative activity came to 450%.

As to `O=C(O)COc1cc2c(=O)c3ccccc3oc2cc1Cl`, the Relative activity was 200%.

Regarding `C[C@]1(c2ccccc2)Cc2cc(OCC(=O)O)c(Cl)c(Cl)c2C1=O`, the Relative activity came out at 350%.

For `O=C(O)COc1ccc2c(-c3ccccc3F)noc2c1Cl`, the Relative activity worked out at 250%.

With `O=C(O)C1Cc2cc3c(=O)c4ccccc4oc3c(Cl)c2O1` (stereo not drawn), the Relative activity worked out at 200%.

For the compound `O=C(O)C1Oc2c(Cl)cc3c(-c4ccccc4)noc3c2O1` (stereo not drawn), the Relative activity turned out to be 160%.

Take `O=C(O)COc1ccc(C(=O)c2cccs2)c(Cl)c1Cl` [TICRYNAFEN]: the Relative activity amounted to 160%.

On to `O=C(O)C1Cc2c(c(Cl)cc3c(-c4ccccc4)noc23)O1` (stereo not drawn), for which the Relative activity is given as 120%.

As for `O=C(c1cccs1)c1cc2c(c(Cl)c1Cl)OC(C(=O)O)C2` (racemic), the Relative activity was determined as 350%.

`O=C(O)C1Oc2cc3c(-c4ccccc4)noc3c(Cl)c2O1` (stereo not drawn): the Relative activity is given as 450%.

Consider `O=C(O)C1Cc2cc3c(-c4ccccc4)noc3c(Cl)c2O1` (stereo not drawn), for which the Relative activity is given as 300%.

Take `O=C(c1cccs1)c1cc2c(c(Cl)c1Cl)O[C@H](C(=O)O)C2`: the Relative activity is 400%.

Consider `O=C(O)COc1cc2oc3ccccc3c(=O)c2cc1Cl`, for which the Relative activity was 200%.

Regarding `O=C(c1cccs1)c1cc2c(c(Cl)c1Cl)O[C@@H](C(=O)O)C2`, the Relative activity is <100%.

For the compound `O=C(O)C1Cc2c(c(Cl)cc3c(=O)c4ccccc4oc23)O1` (stereo not drawn), the Relative activity turned out to be 300%.

`CC1(c2ccccc2)Cc2cc(OCC(=O)O)c(Cl)c(Cl)c2C1=O` (racemic) [INDACRINONE]: the Relative activity is given as 300%.

For the compound `O=C(O)C1Cc2cc(-c3noc4ccccc34)c(Cl)c(Cl)c2O1` (stereo not drawn), the Relative activity is reported as 300%.
